For six molecules, Ki and Selectivity results are on record in ChEMBL document CHEMBL1148443, “Importance of phenolic address groups in opioid kappa receptor selective antagonists” (J Med Chem, 2004).

Experiment [1] concerns the target Kappa-type opioid receptor (Cavia porcellus, UniProt P41144). Briefly: Binding affinity of compound for Opioid receptor kappa 1 was determined using [3H]U-69593 as radioligand from guinea pig caudate. The method, boiled down:
(§1)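 Competitive binding assays. Mu and delta receptors came from rat brain membranes. Kappa receptors came from guinea pig caudate membranes.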

The target of experiment [2] is Opioid receptors; mu & kappa (Homo sapiens) (UniProt P41145+P35372). Briefly: Selectivity of compound for mu opioid receptor to that of kappa opioid receptor. The experiment is classed as protein assay.
Sequence of Opioid receptors; mu & kappa (Homo sapiens) (P35372 whole entry, looked up): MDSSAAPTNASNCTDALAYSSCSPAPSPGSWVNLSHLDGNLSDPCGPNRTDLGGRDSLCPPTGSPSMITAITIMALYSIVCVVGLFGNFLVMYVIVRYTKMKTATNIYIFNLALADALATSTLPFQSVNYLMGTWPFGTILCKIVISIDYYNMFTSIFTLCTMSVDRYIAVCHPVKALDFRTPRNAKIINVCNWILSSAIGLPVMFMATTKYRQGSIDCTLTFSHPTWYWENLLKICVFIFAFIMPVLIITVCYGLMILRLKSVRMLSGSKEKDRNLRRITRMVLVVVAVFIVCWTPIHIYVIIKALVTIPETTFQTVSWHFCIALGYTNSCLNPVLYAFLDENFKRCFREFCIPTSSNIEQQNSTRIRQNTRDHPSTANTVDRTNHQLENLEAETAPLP
Sequence of Opioid receptors; mu & kappa (Homo sapiens) (P41145 whole entry, looked up): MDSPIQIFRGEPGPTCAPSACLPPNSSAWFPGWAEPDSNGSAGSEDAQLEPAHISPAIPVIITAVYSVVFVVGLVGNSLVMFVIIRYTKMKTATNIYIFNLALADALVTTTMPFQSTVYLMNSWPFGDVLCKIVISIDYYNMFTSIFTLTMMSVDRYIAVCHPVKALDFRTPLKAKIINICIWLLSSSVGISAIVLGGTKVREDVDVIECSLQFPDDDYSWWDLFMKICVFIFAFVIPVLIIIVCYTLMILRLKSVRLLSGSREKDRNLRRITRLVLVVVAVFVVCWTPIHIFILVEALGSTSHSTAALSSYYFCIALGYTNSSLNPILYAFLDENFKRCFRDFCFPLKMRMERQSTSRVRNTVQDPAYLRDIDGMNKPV
Experiment [3] addresses Opioid receptors; delta & kappa (Homo sapiens) (UniProt P41145+P41143). Briefly: Selectivity of compound for delta opioid receptor to that of kappa opioid receptor. It is filed as protein assay.
In a further experiment the target is Mu-type opioid receptor (Rattus norvegicus, UniProt P33535). Briefly: Binding affinity of compound for Opioid receptor mu 1 was determined using [3H]DAMGO as radioligand from rat brain tissue. The method, boiled down:
as §1

For experiment [4], the target named is Delta-type opioid receptor (Rattus norvegicus, UniProt P33533). Briefly: Binding affinity of compound for opioid receptor delta 1 was determined using [3H]DADLE as radioligand from rat brain tissue. In outline:
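Competitive binding assays. Mu and delta receptors came from rat brain membranes. Kappa receptors came from guinea pig caudate membranes. Test compounds displaced the receptor-selective radioligand.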

The species named for experiment [5] is Cavia porcellus. Briefly: Functional antagonism was obtained by the ability of compound to inhibit stimulation of [35S]GTP gamma S binding produced by selective agonists SNC-80 in guinea pig caudate membranes. On the technique in general: GTPγS resists hydrolysis and so accumulates on activated G proteins.
For experiment [6], the species on record is Cavia porcellus. Briefly: Functional antagonism was obtained by the ability of compound to inhibit stimulation of [35S]GTP gamma S binding produced by selective agonists U69,593 in guinea pig caudate membranes.
The species named for experiment [7] is Cavia porcellus. Briefly: Functional antagonism was obtained by the ability of compound to inhibit stimulation of [35S]GTP gamma S binding produced by selective agonists DAMGO in guinea pig caudate membranes.

Sequence of Opioid receptors; delta & kappa (Homo sapiens) (P41143 whole entry, looked up): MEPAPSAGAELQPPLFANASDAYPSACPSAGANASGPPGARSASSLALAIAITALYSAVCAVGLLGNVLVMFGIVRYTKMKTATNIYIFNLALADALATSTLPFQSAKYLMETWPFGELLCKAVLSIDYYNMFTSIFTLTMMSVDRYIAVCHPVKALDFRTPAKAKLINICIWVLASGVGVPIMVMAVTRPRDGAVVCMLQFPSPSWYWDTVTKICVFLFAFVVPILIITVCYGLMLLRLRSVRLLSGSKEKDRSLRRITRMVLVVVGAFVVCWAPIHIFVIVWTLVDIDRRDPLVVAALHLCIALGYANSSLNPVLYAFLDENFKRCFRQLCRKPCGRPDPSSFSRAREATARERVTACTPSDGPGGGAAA
Sequence of Opioid receptors; delta & kappa (Homo sapiens) (P41145 whole entry, looked up): as the sequence (P41145 whole entry, looked up) above
Sequence of Delta-type opioid receptor (P33533 whole entry): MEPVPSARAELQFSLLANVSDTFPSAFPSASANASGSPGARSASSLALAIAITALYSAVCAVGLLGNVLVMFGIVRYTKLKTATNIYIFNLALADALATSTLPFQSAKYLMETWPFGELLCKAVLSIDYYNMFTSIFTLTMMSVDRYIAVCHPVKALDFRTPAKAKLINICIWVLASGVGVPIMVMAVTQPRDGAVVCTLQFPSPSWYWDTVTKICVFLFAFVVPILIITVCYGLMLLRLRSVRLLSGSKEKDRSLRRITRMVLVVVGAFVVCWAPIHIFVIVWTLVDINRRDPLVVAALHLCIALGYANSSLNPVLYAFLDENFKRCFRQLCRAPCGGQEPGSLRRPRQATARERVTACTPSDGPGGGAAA
Sequence of Kappa-type opioid receptor (P41144 whole entry): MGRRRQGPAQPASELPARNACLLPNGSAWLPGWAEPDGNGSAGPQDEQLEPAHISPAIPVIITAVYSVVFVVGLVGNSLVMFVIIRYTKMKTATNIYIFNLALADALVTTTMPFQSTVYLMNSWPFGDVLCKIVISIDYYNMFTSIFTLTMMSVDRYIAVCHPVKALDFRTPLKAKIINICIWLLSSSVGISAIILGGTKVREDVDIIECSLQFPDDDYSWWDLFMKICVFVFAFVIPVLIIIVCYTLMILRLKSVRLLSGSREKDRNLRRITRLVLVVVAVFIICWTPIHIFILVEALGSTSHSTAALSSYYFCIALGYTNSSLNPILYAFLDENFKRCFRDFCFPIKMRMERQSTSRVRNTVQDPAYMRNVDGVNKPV
Sequence of Mu-type opioid receptor (P33535 whole entry): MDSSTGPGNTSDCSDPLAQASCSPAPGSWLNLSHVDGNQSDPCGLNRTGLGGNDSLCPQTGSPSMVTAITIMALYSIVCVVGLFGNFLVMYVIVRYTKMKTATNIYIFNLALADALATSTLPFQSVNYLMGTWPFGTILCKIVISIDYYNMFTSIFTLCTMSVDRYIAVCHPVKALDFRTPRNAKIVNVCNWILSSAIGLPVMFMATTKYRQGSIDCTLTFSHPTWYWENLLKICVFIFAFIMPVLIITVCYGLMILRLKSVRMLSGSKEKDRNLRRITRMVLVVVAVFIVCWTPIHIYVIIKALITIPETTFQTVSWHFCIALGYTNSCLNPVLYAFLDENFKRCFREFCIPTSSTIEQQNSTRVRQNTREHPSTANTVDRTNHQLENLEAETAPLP

Regarding `CC(C)[C@@H](CN1CC[C@@](C)(c2cccc(O)c2)[C@@H](C)C1)NC(=O)CCc1ccccc1`, the Ki in experiment [1] was 446 nM; on Mu-type opioid receptor it was 946 nM; in experiment [4], over 5050 nM. Further, the figures for the Selectivity in experiment [2] and in experiment [3] were 2 and 11, respectively.
Consider `CC(C)[C@@H](CN1CC[C@@](C)(c2cccc(O)c2)[C@@H](C)C1)NC(=O)[C@H]1Cc2ccccc2CN1`, for which the Selectivity in experiment [2] was 369; in experiment [3], over 2330. The Ki is 213 nM in the experiment filed under Cavia porcellus [5], 11.5 nM in the experiment filed under Cavia porcellus [6] and 68.6 nM in the experiment filed under Cavia porcellus [7].
For the molecule `Oc1ccc2c3c1O[C@H]1c4[nH]c5c(c4C[C@@]4(O)[C@@H](C2)N(CC2CC2)CC[C@]314)C[C@@]1(O)[C@H]2Cc3ccc(O)c4c3[C@@]1(CCN2CC1CC1)[C@H]5O4` (relative stereo) [NORBINALTORPHIMINE], the Ki in the experiment listed under Cavia porcellus [6] turned out to be 0.038 nM; in the experiment listed under Cavia porcellus [7] it was 16.7 nM.
As to `Oc1ccc2c3c1O[C@H]1c4[nH]c5c(c4C[C@@]4(O)[C@@H](C2)N(CC2CC2)CC[C@]314)C[C@@]1(O)[C@H]2Cc3ccc(O)c4c3[C@@]1(CCN2CC1CC1)[C@H]5O4` [NORBINALTORPHIMINE], the Ki is 1.33 nM in experiment [1] and 111 nM in experiment [4].
As for `CC(C)[C@@H](CN1CC[C@@](C)(c2cccc(O)c2)[C@@H](C)C1)NC(=O)CCc1ccc(O)cc1`, the Selectivity in experiment [2] was 45; in experiment [3], over 885. Besides, the Ki in the experiment listed under Cavia porcellus [5] was determined as 450 nM; in the experiment listed under Cavia porcellus [6] it was 4.7 nM; in the experiment filed under Cavia porcellus [7], 7.25 nM.
Turning to `CC(C)[C@@H](CN1CC[C@@](C)(c2cccc(O)c2)[C@@H](C)C1)NC(=O)[C@H]1Cc2ccc(O)cc2CN1` [JDTIC], the figures for the Selectivity in experiment [2] and in experiment [3] were 12 and 940, respectively. The figures for the inhibitory constant (Ki) in the experiment listed under Cavia porcellus [5], in the experiment filed under Cavia porcellus [6] and in the experiment listed under Cavia porcellus [7] were over 300 nM, 0.02 nM and 2.16 nM, respectively.

In general, Ki refers to the equilibrium dissociation constant of an inhibitor or competing ligand from its target.
